Structures are written as SMILES.

The first data set concerns H9. Kind of data set: Concentration required to inhibit uninfected H9 cell growth by 50%. Type of data set: functional, cell-based. The conditions noted are these: Homo sapiens. A digest of the protocol: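 Mock-infected H9 cells handled in parallel under the same conditions as the infection assay, without virus. Viability read by XTT on day 6. IC50 is the concentration toxic to 50% of mock-infected cells. Averages of at least two experiments.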
`Cc1cc(=O)oc2c3c(c(CBr)cc12)OC(C)(C)[C@H](OC(=O)C12CCC(C)(C(=O)O1)C2(C)C)[C@@H]3OC(=O)C12CCC(C)(C(=O)O1)C2(C)C` (stereo partly specified) yielded an IC50 of more than 13700 nM.

As to `Cc1c(CBr)c(=O)oc2c3c(ccc12)OC(C)(C)[C@H](OC(=O)C12CCC(C)(C(=O)O1)C2(C)C)[C@@H]3OC(=O)C12CCC(C)(C(=O)O1)C2(C)C` (stereo partly specified), the concentration for half-maximal inhibition (IC50) was more than 20900 nM.

In turn, `CC(=O)OCc1cc2ccc3c(c2oc1=O)[C@@H](OC(=O)C12CCC(C)(C(=O)O1)C2(C)C)[C@@H](OC(=O)C12CCC(C)(C(=O)O1)C2(C)C)C(C)(C)O3` (stereo partly specified) gave an IC50 of 11600 nM.

For `CC1(C)Oc2ccc3cc(CO)c(=O)oc3c2[C@@H](OC(=O)C23CCC(C)(C(=O)O2)C3(C)C)[C@H]1OC(=O)C12CCC(C)(C(=O)O1)C2(C)C` (stereo partly specified), the IC50 amounted to 23000 nM.

For the compound `CC1(C)Oc2ccc3ccc(=O)oc3c2[C@@H](OC(=O)C23CCC(C)(C(=O)O2)C3(C)C)[C@H]1OC(=O)C12CCC(C)(C(=O)O1)C2(C)C` (stereo partly specified), the IC50 is more than 16100 nM.

`CC1(C)Oc2ccc3cc(CN)c(=O)oc3c2[C@@H](OC(=O)C23CCC(C)(C(=O)O2)C3(C)C)[C@H]1OC(=O)C12CCC(C)(C(=O)O1)C2(C)C` (stereo partly specified) returned an IC50 of more than 15400 nM.

Take `CCN(CC)Cc1cc2ccc3c(c2oc1=O)[C@@H](OC(=O)C12CCC(C)(C(=O)O1)C2(C)C)[C@@H](OC(=O)C12CCC(C)(C(=O)O1)C2(C)C)C(C)(C)O3` (stereo partly specified): the concentration for half-maximal inhibition (IC50) was more than 14100 nM.

Tested on in a further data set: not listed separately
Kind of data set: Therapeutic index (IC50/EC50) was determined. The conditions noted are these: read-out: TI. The essentials: (§1)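 H9 T-cells (3 × 10^5 cells/mL) in RPMI 1640 with 10% FCS at 37 °C, 5% CO2, infected with HIV-1 IIIB (125 TCID50). Medium replaced on days 1 and 4 post-infection. Supernatant p24 antigen capture read on day 6. EC50 is the concentration suppressing replication by 50%; TI = IC50/EC50. AZT run as positive control. Averages of at least two experiments.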
Consider `Cc1cc(=O)oc2c3c(c(CBr)cc12)OC(C)(C)[C@H](OC(=O)C12CCC(C)(C(=O)O1)C2(C)C)[C@@H]3OC(=O)C12CCC(C)(C(=O)O1)C2(C)C` (stereo partly specified), for which the selectivity ratio was more than 88.

Consider `Cc1c(CBr)c(=O)oc2c3c(ccc12)OC(C)(C)[C@H](OC(=O)C12CCC(C)(C(=O)O1)C2(C)C)[C@@H]3OC(=O)C12CCC(C)(C(=O)O1)C2(C)C` (stereo partly specified), for which the selectivity ratio is more than 190000.

With `CC(=O)OCc1cc2ccc3c(c2oc1=O)[C@@H](OC(=O)C12CCC(C)(C(=O)O1)C2(C)C)[C@@H](OC(=O)C12CCC(C)(C(=O)O1)C2(C)C)C(C)(C)O3` (stereo partly specified), the selectivity ratio worked out at 676.

As for `CC1(C)Oc2ccc3cc(CO)c(=O)oc3c2[C@@H](OC(=O)C23CCC(C)(C(=O)O2)C3(C)C)[C@H]1OC(=O)C12CCC(C)(C(=O)O1)C2(C)C` (stereo partly specified), the selectivity ratio turned out to be 806.

As to `CC1(C)Oc2ccc3ccc(=O)oc3c2[C@@H](OC(=O)C23CCC(C)(C(=O)O2)C3(C)C)[C@H]1OC(=O)C12CCC(C)(C(=O)O1)C2(C)C` (stereo partly specified), the selectivity ratio is more than 328.

With `CC1(C)Oc2ccc3cc(CN)c(=O)oc3c2[C@@H](OC(=O)C23CCC(C)(C(=O)O2)C3(C)C)[C@H]1OC(=O)C12CCC(C)(C(=O)O1)C2(C)C` (stereo partly specified), the selectivity ratio was more than 23.

As to `CCN(CC)Cc1cc2ccc3c(c2oc1=O)[C@@H](OC(=O)C12CCC(C)(C(=O)O1)C2(C)C)[C@@H](OC(=O)C12CCC(C)(C(=O)O1)C2(C)C)C(C)(C)O3` (stereo partly specified), the selectivity ratio is more than 4.

For a further data set, the system named is Human immunodeficiency virus 1. Kind of data set: Concentration required to inhibit HIV-1 replication in acutely infected H9 lymphocytes by 50%.
Settings: not given
The data set is classed as functional, organism-based. A digest of the protocol: as §1
In turn, `Cc1cc(=O)oc2c3c(c(CBr)cc12)OC(C)(C)[C@H](OC(=O)C12CCC(C)(C(=O)O1)C2(C)C)[C@@H]3OC(=O)C12CCC(C)(C(=O)O1)C2(C)C` (stereo partly specified) showed a 50% effective concentration (EC50) of 156 nM.

`Cc1c(CBr)c(=O)oc2c3c(ccc12)OC(C)(C)[C@H](OC(=O)C12CCC(C)(C(=O)O1)C2(C)C)[C@@H]3OC(=O)C12CCC(C)(C(=O)O1)C2(C)C` (stereo partly specified) had an EC50 of 0.11 nM.

For `CC(=O)OCc1cc2ccc3c(c2oc1=O)[C@@H](OC(=O)C12CCC(C)(C(=O)O1)C2(C)C)[C@@H](OC(=O)C12CCC(C)(C(=O)O1)C2(C)C)C(C)(C)O3` (stereo partly specified), the EC50 is 17 nM.

`CC1(C)Oc2ccc3cc(CO)c(=O)oc3c2[C@@H](OC(=O)C23CCC(C)(C(=O)O2)C3(C)C)[C@H]1OC(=O)C12CCC(C)(C(=O)O1)C2(C)C` (stereo partly specified) displayed an EC50 of 29 nM.

`CC1(C)Oc2ccc3ccc(=O)oc3c2[C@@H](OC(=O)C23CCC(C)(C(=O)O2)C3(C)C)[C@H]1OC(=O)C12CCC(C)(C(=O)O1)C2(C)C` (stereo partly specified) came in with an EC50 of 49 nM.

Compound `CC1(C)Oc2ccc3cc(CN)c(=O)oc3c2[C@@H](OC(=O)C23CCC(C)(C(=O)O2)C3(C)C)[C@H]1OC(=O)C12CCC(C)(C(=O)O1)C2(C)C` (stereo partly specified) returned an EC50 of 677 nM.

Compound `CCN(CC)Cc1cc2ccc3c(c2oc1=O)[C@@H](OC(=O)C12CCC(C)(C(=O)O1)C2(C)C)[C@@H](OC(=O)C12CCC(C)(C(=O)O1)C2(C)C)C(C)(C)O3` (stereo partly specified) returned an EC50 of 3670 nM.
